Experimental data reported in ChEMBL document CHEMBL3797175, “Discovery of 6-(difluoro(6-(4-fluorophenyl)-[1,2,4]triazolo[4,3-b][1,2,4]triazin-3-yl)methyl)quinoline as a highly potent and selective c-Met inhibitor” (Eur J Med Chem, 2016).
The source made the active and inactive calls. The calls are words filed in the database; no cut-off is given here.

Key:
[1] = target: T1, Hepatocyte growth factor receptor (Homo sapiens, UniProt P08581); assay: Inhibition of recombinant c-Met (unknown origin) using poly (Glu, Tyr) 4:1 as substrate incubated for 60 mins by ELISA
[2] = target: Proto-oncogene tyrosine-protein kinase ROS (Homo sapiens) (UniProt P08922); assay: Inhibition of recombinant ROS1 (unknown origin) using poly (Glu, Tyr) 4:1 as substrate at 1000 nM incubated for 60 mins by ELISA relative to control
Method in brief: (§1)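 Recombinant tyrosine kinases assayed on wells precoated with poly(Glu,Tyr)4:1 (20 µg/mL). ATP 10 µmol/L in HEPES pH 7.4 buffer with MgCl2, MnCl2, Na3VO4 and DTT; compound in 1% DMSO, 1% DMSO as control. Reaction 60 min at 37 °C. Phosphotyrosine detected with PY99 and HRP anti-mouse, o-phenylenediamine, A490. Inhibition % relative to control; two experiments.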

[3] = target: Ephrin type-B receptor 2 (Homo sapiens) (UniProt P29323); assay: Inhibition of recombinant EPHB2 (unknown origin) using poly (Glu, Tyr) 4:1 as substrate at 1000 nM incubated for 60 mins by ELISA relative to control; method in brief: as §1
[4] = target: T1, Hepatocyte growth factor receptor; assay: Inhibition of c-Met phosphorylation at Tyrosine 1235 in HGF stimulated human U87MG cells at 10 nM after 1 hr by Western blot analysis; format: cell-based; settings: U-87MG ATCC
Method in brief: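 U87MG cells serum-starved 24 h, pretreated with compound 1 h at 37 °C, then stimulated with HGF (100 ng/mL) for 15 min. Lysed in 1× SDS sample buffer, resolved by 10% SDS-PAGE and blotted to nitrocellulose. Probed for phospho-c-Met, phospho-ERK1/2, phospho-AKT and totals, with GAPDH as loading control. ECL detection.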

[5] = system: NCI-H292; assay: Antiproliferative activity against human NCI-H292 cells after 72 hrs by SRB or MTT assay; format: functional, cell-based; settings: NCI-H292, 72 h
Method in brief: (§2)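 Cells seeded, exposed next day to a range of concentrations for 72 h. Growth read by sulforhodamine B or MTT. IC50 from four-parameter concentration-response fit. Each concentration tested at least in triplicate, with at least 2 experiments.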

[6] = system: NCI-H661; assay: Antiproliferative activity against human NCI-H661 cells after 72 hrs by SRB or MTT assay; format: functional, cell-based; settings: NCI-H661, 72 h; method in brief: as §2
[7] = Antitumor activity against human MKN45 cells xenografted in athymic nude mouse assessed as tumor growth inhibition at 25 mg/kg, po bid for 21 days measured twice a week during compound dosing relative to control; format: functional; settings: MKN-45, po, 504 h, read-out: TGI
Method in brief: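 Nude mice bearing s.c. tumours. Cells were first grown s.c. to 700–800 mm³, then 1.5 mm³ fragments were transplanted s.c. into the right flank. Mice were randomised at 100–200 mm³ (n=6 treated, n=12 vehicle) and dosed orally twice daily for 21 days. Caliper measurement twice weekly; TV = length×width²/2. TGI taken on the final day versus vehicle; Student's t test.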

[8] = Selectivity ratio of IC50 for human U87MG cells to IC50 for mouse BAF3 cells expressing TPR-MET; format: ADME, cell-based
[9] = Selectivity ratio of IC50 for human Bel7404 cells to IC50 for human EBC1 cells; format: ADME, cell-based
Method in brief: (§3)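 Both IC50s in each ratio come from one proliferation assay. Cells were seeded and exposed the next day to a range of concentrations for 72 h, then read by SRB or MTT. IC50s were fitted by four-parameter concentration–response, with each concentration at least in triplicate and at least 2 experiments. BaF3/TPR-Met is murine pre-B BaF3 transfected with TPR-MET and puromycin-selected.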

[10] = Selectivity ratio of IC50 for human NCI-H1299 cells to IC50 for human MKN45 cells; format: ADME, cell-based; method in brief: as §3
[11] = Selectivity ratio of IC50 for human NCI-H358 cells to IC50 for human MKN45 cells; format: ADME, cell-based; method in brief: as §3
[12] = Selectivity ratio of IC50 for human NCI-H3122 cells to IC50 for human EBC1 cells; format: ADME, cell-based; method in brief: as §3
[13] = Selectivity ratio of IC50 for human NCI-H460 cells to IC50 for human EBC1 cells; format: ADME, cell-based; method in brief: as §3
[14] = Selectivity ratio of IC50 for human NCI-H460 cells to IC50 for mouse BAF3 cells expressing TPR-MET; format: ADME, cell-based; method in brief: as §3
[15] = Selectivity ratio of IC50 for human Calu3 cells to IC50 for mouse BAF3 cells expressing TPR-MET; format: ADME, cell-based; method in brief: as §3
[16] = Selectivity ratio of IC50 for human MDA-MB-231 cells to IC50 for mouse BAF3 cells expressing TPR-MET; format: ADME, cell-based; method in brief: as §3
[17] = Selectivity ratio of IC50 for human SGC7901 cells to IC50 for human MKN45 cells; format: ADME, cell-based; settings: sgc-7901
Method in brief: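 Each cell line was seeded in 96-well plates, then exposed the next day to a range of compound concentrations for 72 h. Growth was read by SRB or MTT assay, and IC50 was fitted by a four-parameter concentration-response curve. Each concentration was run at least in triplicate, in at least 2 experiments. BaF3/TPR-Met are murine pre-B BaF3 cells transfected with TPR-MET cDNA and selected in puromycin.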

[18] = Selectivity ratio of IC50 for human MGC803 cells to IC50 for human MKN45 cells; format: ADME, cell-based; settings: mgc-803; method in brief: as §3
[19] = Selectivity ratio of IC50 for human SPCA4 cells to IC50 for human MKN45 cells; format: ADME, cell-based, SPC-A4; settings: SPCA4 cells versus MKN45 cells

T1 sequence (P08581 whole entry): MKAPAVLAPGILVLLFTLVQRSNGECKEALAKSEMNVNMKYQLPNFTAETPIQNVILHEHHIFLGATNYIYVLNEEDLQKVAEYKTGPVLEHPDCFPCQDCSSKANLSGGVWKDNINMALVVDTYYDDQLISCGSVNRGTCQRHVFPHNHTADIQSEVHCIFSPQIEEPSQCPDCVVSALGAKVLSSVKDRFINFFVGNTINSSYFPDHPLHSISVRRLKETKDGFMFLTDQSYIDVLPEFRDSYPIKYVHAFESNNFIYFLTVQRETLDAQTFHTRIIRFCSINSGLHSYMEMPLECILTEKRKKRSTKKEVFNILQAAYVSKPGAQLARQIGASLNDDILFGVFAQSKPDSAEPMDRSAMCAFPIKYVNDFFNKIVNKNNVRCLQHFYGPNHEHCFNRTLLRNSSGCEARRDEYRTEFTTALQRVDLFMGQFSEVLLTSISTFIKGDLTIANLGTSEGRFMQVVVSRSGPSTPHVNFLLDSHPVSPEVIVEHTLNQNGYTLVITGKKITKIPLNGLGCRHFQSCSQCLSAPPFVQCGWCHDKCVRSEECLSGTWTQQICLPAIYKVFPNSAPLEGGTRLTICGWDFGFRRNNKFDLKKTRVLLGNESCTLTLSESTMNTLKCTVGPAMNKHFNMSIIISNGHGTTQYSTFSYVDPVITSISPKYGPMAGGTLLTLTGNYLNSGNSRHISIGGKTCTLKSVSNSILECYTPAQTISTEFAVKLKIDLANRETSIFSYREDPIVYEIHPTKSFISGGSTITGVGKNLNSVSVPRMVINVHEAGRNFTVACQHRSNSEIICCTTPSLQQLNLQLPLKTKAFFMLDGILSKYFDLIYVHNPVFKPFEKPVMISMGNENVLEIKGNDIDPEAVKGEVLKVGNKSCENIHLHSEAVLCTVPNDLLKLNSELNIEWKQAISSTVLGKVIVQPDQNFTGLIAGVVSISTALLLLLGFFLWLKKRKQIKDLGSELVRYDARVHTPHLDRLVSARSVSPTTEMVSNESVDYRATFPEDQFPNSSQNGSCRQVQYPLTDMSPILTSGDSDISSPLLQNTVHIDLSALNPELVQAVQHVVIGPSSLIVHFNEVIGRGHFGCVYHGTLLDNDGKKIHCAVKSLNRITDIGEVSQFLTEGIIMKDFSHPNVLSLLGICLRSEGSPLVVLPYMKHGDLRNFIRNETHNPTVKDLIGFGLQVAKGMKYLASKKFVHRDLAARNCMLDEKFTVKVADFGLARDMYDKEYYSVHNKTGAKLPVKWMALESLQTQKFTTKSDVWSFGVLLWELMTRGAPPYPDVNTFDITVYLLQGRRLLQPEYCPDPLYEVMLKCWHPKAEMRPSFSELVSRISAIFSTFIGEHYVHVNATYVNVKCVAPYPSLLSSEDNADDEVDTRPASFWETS
Chain of Proto-oncogene tyrosine-protein kinase ROS (Homo sapiens) (P08922 whole entry): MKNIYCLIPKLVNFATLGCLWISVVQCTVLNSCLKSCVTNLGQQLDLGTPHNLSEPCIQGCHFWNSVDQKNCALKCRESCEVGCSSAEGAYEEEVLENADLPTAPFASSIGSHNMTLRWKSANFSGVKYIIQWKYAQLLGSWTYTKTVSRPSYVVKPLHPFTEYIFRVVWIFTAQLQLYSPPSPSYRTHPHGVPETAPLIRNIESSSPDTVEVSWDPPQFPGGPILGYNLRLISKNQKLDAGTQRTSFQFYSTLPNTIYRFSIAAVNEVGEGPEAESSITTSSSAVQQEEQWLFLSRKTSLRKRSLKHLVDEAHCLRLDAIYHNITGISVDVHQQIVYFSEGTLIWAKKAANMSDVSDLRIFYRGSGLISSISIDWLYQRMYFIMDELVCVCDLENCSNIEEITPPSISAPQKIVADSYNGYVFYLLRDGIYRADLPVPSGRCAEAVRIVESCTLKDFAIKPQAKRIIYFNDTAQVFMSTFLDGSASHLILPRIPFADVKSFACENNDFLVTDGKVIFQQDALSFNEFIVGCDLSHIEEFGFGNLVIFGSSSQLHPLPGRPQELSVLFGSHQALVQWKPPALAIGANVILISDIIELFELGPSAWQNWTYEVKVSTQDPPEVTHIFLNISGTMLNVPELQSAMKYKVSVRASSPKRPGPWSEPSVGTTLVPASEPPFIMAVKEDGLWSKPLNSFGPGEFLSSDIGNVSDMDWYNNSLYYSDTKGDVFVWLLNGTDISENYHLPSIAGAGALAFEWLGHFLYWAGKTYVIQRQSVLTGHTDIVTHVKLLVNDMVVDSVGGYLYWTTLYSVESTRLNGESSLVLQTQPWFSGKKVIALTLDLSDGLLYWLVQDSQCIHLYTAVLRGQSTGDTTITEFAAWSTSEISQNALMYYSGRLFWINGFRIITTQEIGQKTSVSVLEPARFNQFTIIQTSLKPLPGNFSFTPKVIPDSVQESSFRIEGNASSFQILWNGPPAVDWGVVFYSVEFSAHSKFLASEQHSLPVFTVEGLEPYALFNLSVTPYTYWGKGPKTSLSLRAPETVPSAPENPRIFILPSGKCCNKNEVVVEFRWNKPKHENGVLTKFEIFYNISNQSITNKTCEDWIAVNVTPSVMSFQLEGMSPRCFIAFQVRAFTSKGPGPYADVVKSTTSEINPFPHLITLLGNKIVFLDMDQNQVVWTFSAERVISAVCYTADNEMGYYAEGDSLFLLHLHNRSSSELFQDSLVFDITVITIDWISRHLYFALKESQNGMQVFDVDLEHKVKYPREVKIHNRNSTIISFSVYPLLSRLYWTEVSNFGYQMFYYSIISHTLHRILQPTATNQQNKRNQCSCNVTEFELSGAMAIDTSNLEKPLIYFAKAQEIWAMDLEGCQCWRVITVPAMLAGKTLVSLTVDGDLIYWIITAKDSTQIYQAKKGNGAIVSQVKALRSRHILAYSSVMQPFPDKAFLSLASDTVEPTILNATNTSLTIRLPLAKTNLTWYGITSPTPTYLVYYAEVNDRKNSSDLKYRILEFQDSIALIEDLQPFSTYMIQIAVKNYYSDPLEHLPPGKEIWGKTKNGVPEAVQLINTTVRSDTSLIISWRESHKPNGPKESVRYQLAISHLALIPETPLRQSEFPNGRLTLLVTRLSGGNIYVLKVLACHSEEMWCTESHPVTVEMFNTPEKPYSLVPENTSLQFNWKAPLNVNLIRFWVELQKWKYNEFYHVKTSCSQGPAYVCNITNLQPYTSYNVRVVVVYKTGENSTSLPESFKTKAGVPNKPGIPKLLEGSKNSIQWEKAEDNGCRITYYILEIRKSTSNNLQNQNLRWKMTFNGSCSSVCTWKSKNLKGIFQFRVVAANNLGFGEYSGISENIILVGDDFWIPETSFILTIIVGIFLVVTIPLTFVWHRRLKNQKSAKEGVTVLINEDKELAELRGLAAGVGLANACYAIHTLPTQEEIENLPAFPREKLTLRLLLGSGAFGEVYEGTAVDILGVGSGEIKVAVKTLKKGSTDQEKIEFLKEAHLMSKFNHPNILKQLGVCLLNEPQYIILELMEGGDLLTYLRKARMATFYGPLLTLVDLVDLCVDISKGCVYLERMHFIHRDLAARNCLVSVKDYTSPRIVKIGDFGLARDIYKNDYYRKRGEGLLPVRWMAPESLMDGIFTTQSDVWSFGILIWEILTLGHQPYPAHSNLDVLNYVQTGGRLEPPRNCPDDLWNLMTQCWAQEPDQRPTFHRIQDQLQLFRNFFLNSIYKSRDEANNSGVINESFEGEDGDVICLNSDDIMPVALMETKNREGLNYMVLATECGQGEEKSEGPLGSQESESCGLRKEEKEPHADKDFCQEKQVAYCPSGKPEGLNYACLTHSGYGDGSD
Chain of Ephrin type-B receptor 2 (Homo sapiens) (P29323 whole entry): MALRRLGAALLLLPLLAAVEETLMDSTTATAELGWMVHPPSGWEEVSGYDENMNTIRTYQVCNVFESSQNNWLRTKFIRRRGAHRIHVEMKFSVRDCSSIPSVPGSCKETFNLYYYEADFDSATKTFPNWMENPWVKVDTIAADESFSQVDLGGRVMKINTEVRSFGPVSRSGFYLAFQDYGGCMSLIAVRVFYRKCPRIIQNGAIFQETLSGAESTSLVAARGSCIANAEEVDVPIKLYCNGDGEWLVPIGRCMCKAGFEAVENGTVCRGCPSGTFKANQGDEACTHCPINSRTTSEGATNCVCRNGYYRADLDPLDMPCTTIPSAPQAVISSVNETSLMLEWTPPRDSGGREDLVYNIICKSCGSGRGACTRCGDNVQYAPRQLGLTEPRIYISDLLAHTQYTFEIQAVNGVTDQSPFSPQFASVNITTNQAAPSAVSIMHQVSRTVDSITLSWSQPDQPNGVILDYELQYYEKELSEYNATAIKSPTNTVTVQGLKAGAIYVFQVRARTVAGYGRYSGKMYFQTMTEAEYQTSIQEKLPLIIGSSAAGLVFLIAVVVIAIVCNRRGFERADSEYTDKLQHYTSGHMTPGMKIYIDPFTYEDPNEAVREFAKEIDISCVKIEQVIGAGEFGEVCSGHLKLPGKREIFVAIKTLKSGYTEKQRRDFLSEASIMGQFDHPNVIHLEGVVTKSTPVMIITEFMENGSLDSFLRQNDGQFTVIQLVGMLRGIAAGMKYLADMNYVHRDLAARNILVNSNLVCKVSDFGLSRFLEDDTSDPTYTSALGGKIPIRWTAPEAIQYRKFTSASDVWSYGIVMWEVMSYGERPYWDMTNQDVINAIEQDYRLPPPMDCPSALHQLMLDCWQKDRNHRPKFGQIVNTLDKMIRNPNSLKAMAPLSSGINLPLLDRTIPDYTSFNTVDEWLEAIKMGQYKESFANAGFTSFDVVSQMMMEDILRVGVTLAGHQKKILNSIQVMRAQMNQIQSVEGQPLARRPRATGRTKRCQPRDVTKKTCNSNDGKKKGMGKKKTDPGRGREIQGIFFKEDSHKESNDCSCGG

IC50 [1]: 0.24 nM
inhibition [2]: 10.6%
inhibition [3]: 8.5%
inhibition [4]: Active
IC50 [5]: > 10 µM
IC50 [6]: > 10 µM
SMILES: Fc1ccc(-c2cnc3nnc(C(F)(F)c4ccc5ncccc5c4)n3n2)cc1
inhibition in vivo at 25 mg/kg [7]: 96.5%
Ratio IC50 [8]: 10000
Ratio IC50 [9]: 10000
Ratio IC50 [10]: 10000
Ratio IC50 [11]: 10000
Ratio IC50 [12]: 10000
Ratio IC50 [13]: 10000
Ratio IC50 [14]: 10000
Ratio IC50 [15]: > 10000
Ratio IC50 [16]: > 10000
Ratio IC50 [17]: > 10000
Ratio IC50 [18]: > 10000
selectivity ratio [19]: > 10000
